# Compounds with a hit are over-represented: about 4.8% of the library has one in this group of screens.
# HSF1 inh = HSF1 inhibition; hit rate 0.77% among 300,000; activity change, negative = inhibition, % at 7.5 µM (by protocol); NIH3T3-HGL HSE-luciferase, MG132-induced, luminescence 8 h; hits give low values;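 active = more than half of replicate wells show activity change below -50%, luminescence cut by over half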;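 also: luciferase reports HSF-1 transcriptional activity via heat shock element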
# 697 NFkB inh = inhibitors of the PMA/ionomycin-induced NF-kB reporter in 697 B cells. inhibition, % at 4 µM. 697 B-cell NF-kB luciferase reporter, 16 h. hit rate 0.33% among 330,000; in the data active = inhibition above about 35%
# Jurkat NFkB inh = lowers PMA/ionomycin-induced NF-kB signal in Jurkat cells | PMA/ionomycin-induced NF-kB luciferase reporter, luminescence | inhibition, % at 4 µM | hit rate 0.53% among 330,000; in the data active = inhibition above about 50%
# GPR7 antagonist = antagonists of human GPR7 (neuropeptides B/W receptor 1). GPR7-expressing cells, fluorescence antagonist assay. inhibition, % at 4.4 µM. hit rate 1.1% among 290,000. AID 1861; in the data active = inhibition above about 16%, passing the limit was not always enough;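 also: cells stimulated with the agonist NPW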
# Target sequence (P48145 whole entry, looked up): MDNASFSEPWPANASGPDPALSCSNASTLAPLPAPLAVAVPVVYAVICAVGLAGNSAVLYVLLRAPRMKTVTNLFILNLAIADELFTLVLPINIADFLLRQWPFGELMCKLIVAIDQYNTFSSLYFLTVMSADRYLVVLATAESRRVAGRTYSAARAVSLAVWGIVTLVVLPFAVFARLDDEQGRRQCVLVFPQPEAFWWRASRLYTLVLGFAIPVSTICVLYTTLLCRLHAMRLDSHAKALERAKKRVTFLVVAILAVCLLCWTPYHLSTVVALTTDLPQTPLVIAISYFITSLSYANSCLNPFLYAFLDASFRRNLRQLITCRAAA
# T cruzi inh = T. cruzi replication inhibition | T. cruzi beta-gal in NIH3T3, luminescence, 90 h | inhibition, % (test concentration not listed) | hit rate 1.4% among 300,000 | AID 1885;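 active = mean inhibition across valid replicates above about 55%, limit read from the data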;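 also: signal also drops with host cell toxicity which is not excluded here; higher percent means less beta-gal luminescence so fewer parasites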
#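 compound dosing = single 50 nL compound addition per well in DMSO | material = NIH/3T3 host cells with β-galactosidase reporter T. cruzi | input = 5,000 host fibroblasts per well | timing = ≥90 h infection period, 3 h prior cell attachment | read-out basis = percent inhibition of parasite-derived β-gal signal | detection = GalScreen β-gal luminescence, detergent lysis, 60 min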
# HSF1 activator = increases HSF-1 driven luciferase reporter signal. NIH3T3-HGL HSF-1 luciferase reporter, MG132, 8 h; 100% = twice DMSO control signal. activation, % at 9 µM. hit rate 1.7% among 300,000;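 active = mean replicate activation of at least 50% with a set share of replicates each reaching 50%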
# 697 NFkB conf = lowers PMA/ionomycin-induced NF-kB signal in 697 B cells | shares compounds with 697 NFkB inh | hit rate 35% among 2,000 | AID 449746 | inhibition, % at 4 µM | 697 B-cell NF-kB luciferase, 16 h; in the data active = inhibition mostly above about 28%, no sharp cut-off; inactive = mostly below about 22%
# Hits are given with their value; . = inactive; / = no result shown.
SMILES,HSF1 inh,697 NFkB inh,Jurkat NFkB inh,GPR7 antagonist,T cruzi inh,HSF1 activator,697 NFkB conf
COc1ccc(-n2cc(CNCCc3nc(C)cc(C)n3)c(-c3ccccc3Cl)n2)cc1,.,.,.,.,.,.,/
O=C(CN1CCN(C(=O)c2cncn2-c2ccccc2)CC1)Nc1ccccc1Cl,/,.,.,/,/,/,/
COc1ccc(-c2ccc(C)cc2)cc1[C@H]1[C@H]2C=CC[C@@H](C)[C@@H]2C(=O)N1Cc1ccccc1,.,41.3,.,/,.,.,49.3
O=C(CSc1nccc(=O)[nH]1)Nc1ccc(N2CCOCC2)cc1,.,.,.,.,.,.,/
Cc1ccc(-n2ncc3c(NCc4cccnc4)ncnc32)cc1C,.,.,.,.,.,55.3,.
CC(=O)c1ccc(NC(=O)c2noc(C(C)C)c2[N+](=O)[O-])cc1,.,.,.,.,.,.,/
CS(=O)(=O)Nc1ccc(C(=O)NCCSCc2c(F)cccc2Cl)cc1,/,.,.,.,.,/,/
CC(=O)/C(C#N)=C1\NC(=O)C(Cc2ccc(F)cc2)S1 (stereo not given),.,.,.,.,.,.,/
Cc1nn(C(C)(C)C)c(OC(=O)c2ccc(Br)o2)c1Sc1ccccc1,.,36.3,.,.,.,.,31.1
Cc1ccc(/C=C2\SC(=S)N(CCCC(=O)Nc3ccccn3)C2=O)cc1,-66.6,80.8,.,.,.,.,95.8
Cc1sc(NC(=O)c2ccco2)c(CN2CCC(C)CC2)c1C,.,.,.,.,.,.,/
O=C(O)COCC(=O)N1CCCN(c2nccc(C(F)(F)F)n2)CC1,.,.,.,.,.,.,/
CCc1nc(SCc2ccccc2C#N)n[nH]1,.,.,.,.,.,.,/
CCSc1nnc(SCC(=O)c2c(N)n(C)c(=O)n(C)c2=O)s1,/,.,.,/,/,/,/
CCN(C(=O)CSc1nnc(-c2c[nH]c3ccccc23)n1C1CC1)C1CCS(=O)(=O)C1 (stereo not given),/,.,.,/,/,/,/
COc1cccc(/C=C2/CCC(CN(C)C)C2=O)c1 (stereo not given),.,/,/,/,/,.,/
CCCCCNCc1ccc(OCc2ccc(Cl)nc2)c(OC)c1,.,.,.,.,.,.,/
CCOC(=O)/C(C#N)=C/c1cc2ccccc2nc1Cl,.,.,.,.,.,.,/
Cc1cc(O)cc(C)c1Cl,.,.,.,/,.,.,/
COc1ccc(C(=O)OCC(=O)N(C)C2CCS(=O)(=O)C2)cc1Br (stereo not given),/,.,.,/,/,/,/
CCCn1c(N)c(C(=O)CSc2nc3ccccc3s2)c(=O)[nH]c1=O,.,.,.,.,.,.,.
COC(=O)c1cc(OC)c(OC)cc1NC(=O)c1csc(C)c1,.,.,.,.,.,.,/
CC(C)Cc1nnc(NC(=O)c2cccc(S(=O)(=O)N3CCOCC3)c2)s1,/,.,.,/,/,/,/
CC(=O)/C(C#N)=C1\NC(=O)C(Cc2ccc(C)c(C)c2)S1 (stereo not given),.,.,.,.,.,.,.
CN(C)c1ccc2nc3c(=O)[nH]c(=O)nc-3n(CC(O)C(O)C(O)CO)c2c1 (stereo not given),.,.,.,.,.,.,/
SMILES,HSF1 inh,697 NFkB inh,Jurkat NFkB inh,GPR7 antagonist,T cruzi inh,HSF1 activator,697 NFkB conf
O=C(Cn1nnnc1CN1CCOCC1)N1CCC(c2cccc(Cl)c2)C1 (stereo not given),.,.,.,.,.,.,/
O=c1c2ccccc2nc(SCc2cc(F)cc3c2OCOC3)n1Cc1ccco1,.,.,.,.,.,.,/
COc1cccc(CNC(=O)c2cc3oc4ccccc4c3n2C)c1OC,.,.,.,.,.,.,.
COc1ccc(NC(=O)COC(=O)C2CC(=O)N(c3ccc(C)cc3)C2)cc1 (stereo not given),.,.,.,.,.,.,/
Cc1cc(=O)[nH]c(Nc2ccccc2C)n1,.,.,.,.,.,.,/
COc1ccc(C)cc1NC(=O)C(c1ccccc1)N1CCN(CC(=O)NC2CC2)CC1 (stereo not given),/,.,.,/,/,/,/
CCCC(=O)Nc1ccc(Sc2ccc([N+](=O)[O-])cc2)cc1,.,41.4,.,.,/,.,35.0
Cc1ccc2nc(SCC(=O)NCCCN3CCCC3=O)[nH]c2c1,/,.,.,/,/,/,/
Cc1cc(OCC(=O)NC2CC2)c2c(C)c(C)c(=O)oc2c1,.,35.8,.,.,.,.,29.3
COc1cc(OC)cc(C(=O)NNC(=O)CCc2ccccc2)c1,.,.,.,.,.,.,/
O=C(CCN1CCN(c2ccccc2)CC1)NNC(=O)Cc1ccc(Br)cc1,/,.,.,/,/,/,/
COc1cc(/C=C/c2nc3ccccc3c(=O)[nH]2)cc(OC)c1OC,.,.,.,.,.,.,/
CC1Cc2ccccc2N1S(=O)(=O)c1cnc(Cl)c(Br)c1 (stereo not given),.,39.8,.,.,.,.,35.5
CCC(CC)C(=O)Nc1ccc(Sc2ccc([N+](=O)[O-])cc2)cc1,.,36.8,.,.,.,.,29.6
C[N+](C)(C)C(Cc1ccccc1)C(=O)[O-] (stereo not given),.,.,.,/,.,.,/
CCCC[C@@H]1C[C@H]1[C@@H](NC(=O)c1cccs1)c1ccc(C(F)(F)F)cc1,.,.,.,/,.,.,/
CC(=O)NC(=S)Nc1cccc([N+](=O)[O-])c1,.,.,.,.,.,.,/
CCc1ccc2nc(Nc3nc(COC)cc(=O)[nH]3)nc(C)c2c1,.,42.4,.,.,.,.,38.4
O=C(NCc1ccccc1)c1cccc(NC(=O)c2ccco2)c1,.,.,.,.,.,.,/
CC(=O)Nc1c2c(nn1-c1cccc(Cl)c1)CS(=O)(=O)C2,.,.,.,.,.,.,/
CCc1cccc(C)c1NC(=O)CSc1n[nH]c(N)n1,/,.,.,/,/,/,/
Cc1cccc(C)c1OCc1cc(C(=O)N(Cc2c(C)nn(C)c2C)C2CC2)no1,.,.,.,.,.,.,/
Cn1c(N)c(C(=O)COC(=O)Cc2ccc(Br)cc2)c(=O)n(C)c1=O,/,.,.,/,/,/,/
Oc1ccc(/C=N/N=C/c2ccc(O)c(O)c2)cc1O,.,.,.,.,.,.,/
COc1ccc(NC(=O)c2c(Nc3ccccc3)sc(C(=O)c3ccc(F)cc3)c2N)cc1,.,.,.,.,.,.,/
N=c1c2c(n(Cc3cccc(Cl)c3)c3c1CCC3)CCCC2,.,43.5,.,.,58.4,.,38.0
COC(=O)[C@@H](CC(C)C)N(Cc1ccccc1)S(=O)(=O)N(Cc1ccccc1)[C@@H](CC(C)C)C(=O)OC,/,.,.,/,/,/,/

# Assay outcomes as filed in PubChem.
